Screens as filed in PubChem BioAssay.
Sampled rows, rich in hits. Any-hit rate of the full collection: about 4.3%.
DYRK1A inh: Dyrk1A (rat) kinase inhibition. actives 0.43% (n = 310,000). Q63470. inhibition, % at 12.5 µM. ADP-Glo luminescence, NFATc1 peptide. AID 504441; in the data active = inhibition above about 50%
Rtt109 HAT inh: C. albicans Rtt109 histone acetyltransferase inhibition; purified Rtt109/Vps75, ThioGlo CoA-SH fluorescence, 4 h; Q5AAJ8; AID 540336; actives 0.16% (n = 330,000); inhibition, % at 34.9 µM;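 active = inhibition of at least 50% in every replicate; inconclusive = best replicate reaches 50% inhibition but some replicates fall short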
Target sequence (Q5AAJ8 whole entry, looked up): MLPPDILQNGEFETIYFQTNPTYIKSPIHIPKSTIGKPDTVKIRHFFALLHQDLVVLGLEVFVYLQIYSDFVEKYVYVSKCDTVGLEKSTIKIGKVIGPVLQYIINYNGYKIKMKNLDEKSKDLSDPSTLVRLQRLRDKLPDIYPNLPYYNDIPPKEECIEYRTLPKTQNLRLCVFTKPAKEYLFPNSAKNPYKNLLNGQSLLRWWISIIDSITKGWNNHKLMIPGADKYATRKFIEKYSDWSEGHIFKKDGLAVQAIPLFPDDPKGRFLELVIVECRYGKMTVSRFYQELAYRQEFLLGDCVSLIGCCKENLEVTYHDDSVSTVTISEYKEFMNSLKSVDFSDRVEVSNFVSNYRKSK
CAL PDZ FP-1: human CAL PDZ-peptide interaction inhibition; Q9HD26; purified CAL PDZ, TMR-peptide fluorescence polarization, 1 h; inhibition, % at 20 µM; actives 0.02% (n = 330,000); AID 504414;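 active = highest replicate inhibition of at least 40%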
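material = purified tagged CAL PDZ domain construct (CerCALP) | compound dosing = 20 µM, one dose | times = 1 h at RT | measured by = fluorescence polarization from S- and P-plane intensities, G-factor corrected | read-out = inhibition from polarization loss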
ALR H2O2 inh: inhibitors of human sulfhydryl oxidase ALR; purified ALR, DTT oxidation, H2O2 HRP-luminol luminescence; inhibition, % (test concentration not listed); actives 3.8% (n = 290,000); AID 485317;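 active = mean replicate inhibition above about 79%, with every replicate also reaching it, limit read from the data; inconclusive = only one of the two criteria met; inactive = mean below limit and not every replicate reaching it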
Target sequence (P55789 whole entry, looked up): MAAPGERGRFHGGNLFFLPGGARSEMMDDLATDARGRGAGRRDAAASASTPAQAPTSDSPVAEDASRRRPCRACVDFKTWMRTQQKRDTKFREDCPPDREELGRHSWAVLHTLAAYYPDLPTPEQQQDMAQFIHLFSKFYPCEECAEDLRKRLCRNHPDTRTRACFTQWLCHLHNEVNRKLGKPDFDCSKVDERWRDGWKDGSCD
CAL PDZ FP-2: blocks peptide binding to the human CAL PDZ domain. Q9HD26. purified CAL PDZ, TMR-peptide fluorescence polarization, 1 h. inhibition, % at 24.9 µM. actives 0.92% (n = 300,000). AID 602252;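 active = mean inhibition of at least 30% with at least half of replicates also reaching 30%; inconclusive = no clear call, values can overlap the other calls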
Of the large screens only hits and unclear results are named; the others gave an inactive call.

COCCn1nnnc1C(c1ccccc1OC)N1CCN(c2ccccc2)CC1 (stereo not drawn)	ALR H2O2 inh 83.9
CCC(C(=O)NC1CCCC1)n1nc(C)n2c(cc3occc32)c1=O (stereo not drawn)	none
COCCN(C(=O)COC(=O)C(c1ccccc1)c1ccccc1)c1c(N)n(Cc2ccccc2)c(=O)[nH]c1=O	none (no result: CAL PDZ FP-2)
CN(C)Cc1ccccc1Sc1ccc(O)cc1O	ALR H2O2 inh 100
CC(C)(C)OC(=O)N/N=C/c1ccc(N2CCOCC2)s1	ALR H2O2 inh 83
COc1ccc(/C=C/C(=O)O)cc1S(=O)(=O)NCc1ccco1	Rtt109 HAT inh 50
CCN(CC(=O)NCc1ccc(F)cc1)C(=O)/C=C/c1ccc(OC)c(S(=O)(=O)NC(C)C)c1	none
COCCNc1c(-c2ccc(OC)cc2)nc2ccc(Cl)cn12	ALR H2O2 inh 98.7
CCOc1cc(/C=N/NC(=O)C(=O)N/N=C/c2ccc(O)c(OCC)c2)ccc1O	none
CC(=O)Nc1c(O)nc(SCC(=O)Nc2sc3c(c2C#N)CCCCCC3)[nH]c1=O	ALR H2O2 inh 98.0
CN1CCCN(S(=O)(=O)c2ccc(O)c(C(=O)O)c2)CC1	none (no result: ALR H2O2 inh)
CCCNC(=O)[C@H]1N2C(=O)c3c(ccc(OC)c3OC)C2SC1(C)C (stereo partly drawn)	none
Cc1[nH]c2ccccc2c1N=Nc1ccccc1F	ALR H2O2 inh 99 (no result: CAL PDZ FP-2)
COC(=O)c1c(NC(=O)Cn2cnc([N+](=O)[O-])n2)sc2c1CCC(C)C2 (stereo not drawn)	none
COC(=O)CCCC(=O)N1CCCC(N(C)CCc2ccccc2)C1 (stereo not drawn)	none (no result: ALR H2O2 inh)
COc1ccc(S(=O)(=O)N(C)C)cc1NCC(=O)Nc1cccc(C#N)c1	none
CN(C)C(CNC(=O)c1ccc(C(=O)c2ccccc2)cc1)c1ccccc1 (stereo not drawn)	Rtt109 HAT inh 54
CC/C(=N\NC(=O)c1ccc(-c2ccccc2)cc1)C12CC3CC(CC(C3)C1)C2	ALR H2O2 inh 98.4
O=c1[nH][nH]c(-c2ccccc2O)c1C(C[N+](=O)[O-])c1ccc(Br)cc1 (stereo not drawn)	ALR H2O2 inh 87.7 (no result: DYRK1A inh)
COCc1cc(C)nc(OCC(=O)N/N=C/c2ccc(OC)c(OC)c2)c1C#N	none (no result: Rtt109 HAT inh)
COc1ccccc1NC(=O)CSc1nnc(-c2ccoc2C)n1C	none (no result: ALR H2O2 inh)
Cc1cc(C)n2nc(SCC(=O)c3c(N)n(CC(C)C)c(=O)n(C)c3=O)nc2n1	none (no result: DYRK1A inh)
OCC[C@@H]1C[C@H](O)[C@@H](O)[C@]2(OCc3ccccc32)O1	none
C=CCn1c(COc2ccc(OC)cc2)nnc1SC(C)C(=O)NC1CC1 (stereo not drawn)	none
Oc1ccc(NC(=S)Nc2ccc(O)cc2)cc1	ALR H2O2 inh 99.3
Cc1ccc(/C=N/Nc2ncnc3nc[nH]c23)cc1	none
CCCc1cc(=O)[nH]c(SCC(=O)Nc2nc(-c3ccccc3)cs2)n1	ALR H2O2 inh 98.8 (no result: CAL PDZ FP-1)
Nc1ccc(Nc2ccc([N+](=O)[O-])cc2[N+](=O)[O-])cc1	ALR H2O2 inh 98
COc1ccc(NC2CCCN(C(=O)CN3C(=O)c4ccccc4C3=O)C2)cc1OC (stereo not drawn)	ALR H2O2 inh 98
CN1CCN(CCCNC(=O)c2ccc(Cn3c(=S)[nH]c4ccc(Br)cc4c3=O)cc2)CC1	ALR H2O2 inh inconclusive
COC(=O)c1ccc(NC(=S)Nc2ccccn2)cc1	none
O=C(CCc1nnc(C2(c3ccc(Cl)cc3)CCC2)o1)NCCCn1cccn1	Rtt109 HAT inh 50
O=C(NCC1CCCO1)c1cccc(S(=O)(=O)Nc2ccc(SC(F)F)cc2)c1 (stereo not drawn)	ALR H2O2 inh 98
CC1CCc2c(nc3ncnn3c2N2CCN(c3ccccc3)CC2)C1 (stereo not drawn)	ALR H2O2 inh 98.7 (no result: CAL PDZ FP-1)
COc1ccccc1NC(=O)/C(=C\c1cccnc1)NC(=O)c1ccc(C)cc1	CAL PDZ FP-2 42 (no result: ALR H2O2 inh)
Clc1nc(NC2CCCCC2)c2cn[nH]c2n1	none (no result: ALR H2O2 inh)
CC1(C)CC(=O)C=C(Nc2ccc(C(=O)O)c(O)c2)C1	none
Cc1ccccc1OCC(=O)Nc1ccccc1C(=O)N1CCCCC1	ALR H2O2 inh 85.5
Cc1nc(N)sc1N=Nc1ccc(Br)cc1	ALR H2O2 inh 98.9
O=C(Cc1coc2cc(O)ccc12)NNC(=O)c1cccs1	ALR H2O2 inh 99.0
CCOc1cc(/C=N/NC(=O)c2ccccc2OCc2ccc(F)cc2)ccc1O	none
C=CCn1c(C)cc(C)c(C#N)c1=O	none (no result: CAL PDZ FP-2)
COc1ccc(NC2CCCN(C(=O)CSc3ccccn3)C2)cc1OC (stereo not drawn)	ALR H2O2 inh 99
Cc1ccc(-n2c(=O)c3ccccc3n(CC(=O)C(C)(C)C)c2=O)cc1	none
Cc1ccnn1CCC(=O)N1CCCC(CCC(=O)N2CCN(c3ccccn3)CC2)C1 (stereo not drawn)	none (no result: CAL PDZ FP-2)
COc1ccccc1C(=O)OCC(=O)Nc1ccc(Cl)cn1	none (no result: DYRK1A inh)
O=C(CS(=O)(=O)c1ccccc1)Nc1nc(-c2ccccc2)cs1	ALR H2O2 inh 99.3 (no result: CAL PDZ FP-2)
O=C(Nc1ccc(Nc2ccccc2)cc1)c1ccc(Cl)cc1	none (no result: CAL PDZ FP-2)
CCc1nc(SCc2cccnc2)[nH]c(=O)c1C	ALR H2O2 inh 99.2
O=C(N/N=C/c1c[nH]c2ccccc12)c1ccccc1	CAL PDZ FP-2 37
CCC(C)(C(=O)NC1CCCC1)N(C(=O)CC1NC(=O)NC1=O)c1c(C)n(C)n(-c2ccccc2)c1=O (stereo not drawn)	none (no result: ALR H2O2 inh, CAL PDZ FP-2)
O=C(NNS(=O)(=O)c1ccc(F)cc1)c1ccccc1	none
Cc1[nH]n(-c2cccc(Cl)c2)c(=O)c1-c1ccccc1	ALR H2O2 inh 84.3
CN(Cc1ccccc1)C(=O)C1CCCN(Cc2cccc(Cl)c2)C1 (stereo not drawn)	none
O=C(NNS(=O)(=O)c1ccc(F)cc1)c1cc2ccccc2cc1O	ALR H2O2 inh 98.4
Cc1ccc(-c2nc(C#N)c(NCCN3CCCCC3)o2)cc1	ALR H2O2 inh 92
Cc1cc(C)c2c(CN3CCN(Cc4ccccc4)CC3)cc(=O)oc2c1	none
CN(C)Cc1c[nH]c2nc[nH]c(=O)c12	none (no result: ALR H2O2 inh)
O=C(Nc1ccc(CN2CCOCC2)cc1)c1ccc(Cl)cc1	none
O=C(OCCCN1CCOCC1)c1ccc(O)c(O)c1	ALR H2O2 inh 99 (no result: DYRK1A inh)
COc1ccc(NS(=O)(=O)c2cccc(C(=O)OCC(=O)N3CCN(c4ccc(OC)cc4)CC3)c2)cc1	none
Clc1ccc(-n2nnc(-c3nccs3)n2)cc1Cl	ALR H2O2 inh 92.5
CC(=O)c1c(C(C)=O)c(C)n(C(c2ccccc2)c2ccccc2)c1C	none
Cc1nn(-c2ccccc2)c2sc(-c3n[nH]c(=S)o3)cc12	ALR H2O2 inh 98
COc1ccc(C(CNc2ccc(C(F)(F)F)cn2)N(C)C)cc1OC (stereo not drawn)	none
Nc1ccc(-c2nc3cc(N)ccc3s2)cc1	ALR H2O2 inh 99
O=C(Nc1ccc(CN2CCOCC2)cc1)c1ccco1	ALR H2O2 inh 77
